Source: ChEMBL document CHEMBL1765064, “Discovery of potent and selective inhibitors of ataxia telangiectasia mutated and Rad3 related (ATR) protein kinase as potential anticancer agents” (J Med Chem, 2011)

Legend:
[1] = molecular target: T1, Serine/threonine-protein kinase ATR (Homo sapiens, UniProt Q13535); assay: Inhibition of full length recombinant ATR after 24 hrs by radiometric phosphate incorporation assay
Summary of the method: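 Radiometric [γ-33P]ATP incorporation into target peptide. Full-length ATR and ATM were made in-house; DNA-PK was purchased. Kinase, buffer and peptide were premixed, then compound was added in DMSO (7% final DMSO). Reactions started with ATP at 25 °C and were stopped with phosphoric acid (100 mM final) plus ATP (0.66 μM final). Peptide was captured on phosphocellulose, washed, and scintillation-counted.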

[2] = molecular target: Serine-protein kinase ATM (Homo sapiens, UniProt Q13315); assay: Inhibition of full length recombinant ATM after 24 hrs by radiometric phosphate incorporation assay
Sequence of Serine-protein kinase ATM (Q13315 whole entry): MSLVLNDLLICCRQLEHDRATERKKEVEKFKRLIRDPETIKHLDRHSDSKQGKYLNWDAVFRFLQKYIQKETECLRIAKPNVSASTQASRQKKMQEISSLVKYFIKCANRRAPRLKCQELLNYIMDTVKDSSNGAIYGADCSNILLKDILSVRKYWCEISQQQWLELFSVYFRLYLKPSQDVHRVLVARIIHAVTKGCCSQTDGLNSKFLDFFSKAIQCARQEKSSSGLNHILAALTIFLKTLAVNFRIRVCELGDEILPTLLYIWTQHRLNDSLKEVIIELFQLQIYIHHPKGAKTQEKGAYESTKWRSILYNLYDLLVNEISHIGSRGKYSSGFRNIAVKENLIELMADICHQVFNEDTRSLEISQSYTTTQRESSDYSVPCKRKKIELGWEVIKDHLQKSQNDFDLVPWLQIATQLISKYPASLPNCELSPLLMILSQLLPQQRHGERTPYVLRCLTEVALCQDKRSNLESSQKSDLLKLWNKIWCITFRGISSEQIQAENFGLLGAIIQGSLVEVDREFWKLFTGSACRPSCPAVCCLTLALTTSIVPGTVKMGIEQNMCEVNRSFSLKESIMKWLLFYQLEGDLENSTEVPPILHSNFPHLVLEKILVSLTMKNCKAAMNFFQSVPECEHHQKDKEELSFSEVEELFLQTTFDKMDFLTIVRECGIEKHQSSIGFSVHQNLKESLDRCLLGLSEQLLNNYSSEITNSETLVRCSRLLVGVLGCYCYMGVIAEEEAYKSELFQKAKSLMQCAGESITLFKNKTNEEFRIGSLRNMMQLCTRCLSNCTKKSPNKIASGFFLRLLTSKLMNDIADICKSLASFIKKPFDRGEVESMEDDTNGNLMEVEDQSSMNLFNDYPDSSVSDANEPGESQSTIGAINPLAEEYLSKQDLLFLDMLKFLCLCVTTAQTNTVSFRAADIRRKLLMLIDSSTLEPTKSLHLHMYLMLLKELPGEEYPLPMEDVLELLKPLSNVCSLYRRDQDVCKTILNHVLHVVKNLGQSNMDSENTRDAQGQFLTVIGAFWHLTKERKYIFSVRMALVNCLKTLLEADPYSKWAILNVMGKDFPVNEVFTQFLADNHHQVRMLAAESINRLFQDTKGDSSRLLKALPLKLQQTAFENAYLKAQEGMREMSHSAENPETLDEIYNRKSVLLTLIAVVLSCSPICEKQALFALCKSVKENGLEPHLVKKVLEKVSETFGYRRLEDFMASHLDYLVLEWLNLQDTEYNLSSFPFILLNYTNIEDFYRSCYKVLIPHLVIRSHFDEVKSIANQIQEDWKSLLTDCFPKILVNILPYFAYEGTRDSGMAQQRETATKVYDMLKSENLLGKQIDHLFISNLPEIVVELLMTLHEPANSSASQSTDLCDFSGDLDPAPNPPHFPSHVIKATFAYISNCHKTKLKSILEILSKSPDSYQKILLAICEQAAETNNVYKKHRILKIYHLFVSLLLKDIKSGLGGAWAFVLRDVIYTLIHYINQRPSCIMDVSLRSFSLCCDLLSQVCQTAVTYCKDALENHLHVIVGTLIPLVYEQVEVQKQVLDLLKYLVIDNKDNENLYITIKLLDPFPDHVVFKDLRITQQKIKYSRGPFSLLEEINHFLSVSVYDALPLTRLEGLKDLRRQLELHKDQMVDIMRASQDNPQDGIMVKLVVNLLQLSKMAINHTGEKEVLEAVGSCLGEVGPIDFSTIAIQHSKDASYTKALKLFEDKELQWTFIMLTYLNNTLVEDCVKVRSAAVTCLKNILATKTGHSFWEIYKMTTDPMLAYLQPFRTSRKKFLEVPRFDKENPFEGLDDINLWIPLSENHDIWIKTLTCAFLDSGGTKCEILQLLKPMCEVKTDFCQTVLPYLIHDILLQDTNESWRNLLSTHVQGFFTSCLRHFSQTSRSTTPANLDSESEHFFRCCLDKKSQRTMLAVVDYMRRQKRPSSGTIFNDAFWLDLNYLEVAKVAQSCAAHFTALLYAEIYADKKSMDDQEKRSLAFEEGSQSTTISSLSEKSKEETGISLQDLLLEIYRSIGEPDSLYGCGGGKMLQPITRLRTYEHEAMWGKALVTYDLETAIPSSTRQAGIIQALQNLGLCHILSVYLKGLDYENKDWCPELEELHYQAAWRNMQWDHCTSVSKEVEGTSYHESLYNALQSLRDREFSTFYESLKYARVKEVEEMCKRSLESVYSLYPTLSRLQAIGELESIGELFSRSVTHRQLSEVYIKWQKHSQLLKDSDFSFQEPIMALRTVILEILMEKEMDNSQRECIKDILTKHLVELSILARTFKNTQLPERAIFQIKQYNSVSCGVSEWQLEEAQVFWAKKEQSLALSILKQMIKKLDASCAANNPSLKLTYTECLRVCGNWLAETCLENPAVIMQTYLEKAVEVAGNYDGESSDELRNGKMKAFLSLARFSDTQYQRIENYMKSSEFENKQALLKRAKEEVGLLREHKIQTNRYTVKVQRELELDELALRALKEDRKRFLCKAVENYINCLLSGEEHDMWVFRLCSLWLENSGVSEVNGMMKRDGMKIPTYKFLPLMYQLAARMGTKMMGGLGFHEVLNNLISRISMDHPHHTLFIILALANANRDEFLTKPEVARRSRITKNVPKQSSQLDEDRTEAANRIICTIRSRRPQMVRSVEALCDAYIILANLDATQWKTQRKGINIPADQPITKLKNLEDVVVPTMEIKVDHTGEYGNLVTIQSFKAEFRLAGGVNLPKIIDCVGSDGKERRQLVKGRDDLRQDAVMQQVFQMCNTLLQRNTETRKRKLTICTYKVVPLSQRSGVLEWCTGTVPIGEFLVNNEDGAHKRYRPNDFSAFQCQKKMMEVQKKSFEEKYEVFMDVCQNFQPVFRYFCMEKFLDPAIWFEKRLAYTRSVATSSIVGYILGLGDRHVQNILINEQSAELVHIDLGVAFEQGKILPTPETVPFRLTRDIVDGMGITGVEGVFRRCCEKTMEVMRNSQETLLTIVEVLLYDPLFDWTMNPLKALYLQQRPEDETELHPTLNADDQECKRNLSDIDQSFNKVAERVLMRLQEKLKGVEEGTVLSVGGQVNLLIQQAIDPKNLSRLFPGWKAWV

[3] = molecular target: DNA-dependent protein kinase catalytic subunit (Homo sapiens, UniProt P78527); assay: Inhibition of DNAPK after 2 hrs by radiometric phosphate incorporation assay
[4] = molecular target: Cytochrome P450 3A4 (Homo sapiens, UniProt P08684); assay: Inhibition of CYP3A4; type: ADME
Sequence of Cytochrome P450 3A4 (P08684 whole entry): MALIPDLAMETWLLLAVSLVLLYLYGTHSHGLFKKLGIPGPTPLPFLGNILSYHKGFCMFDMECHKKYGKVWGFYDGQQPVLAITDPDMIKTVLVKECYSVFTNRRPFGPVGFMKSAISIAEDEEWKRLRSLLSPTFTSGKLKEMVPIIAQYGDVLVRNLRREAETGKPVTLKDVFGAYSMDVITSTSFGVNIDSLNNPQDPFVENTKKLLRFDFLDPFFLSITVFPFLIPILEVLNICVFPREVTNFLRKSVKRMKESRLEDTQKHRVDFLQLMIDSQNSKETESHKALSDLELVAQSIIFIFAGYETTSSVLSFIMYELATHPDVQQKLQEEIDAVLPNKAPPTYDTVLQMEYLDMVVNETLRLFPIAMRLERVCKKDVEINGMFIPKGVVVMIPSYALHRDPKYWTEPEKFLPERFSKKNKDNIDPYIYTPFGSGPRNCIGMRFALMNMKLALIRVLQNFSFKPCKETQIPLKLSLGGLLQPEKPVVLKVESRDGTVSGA

[5] = molecular target: T1, Serine/threonine-protein kinase ATR; assay: Inhibition of ATR in human HT-29 cells assessed as hydroxyurea-induced phosphorylation of H2AX by immunofluorescence microscopy; type: cell-based
[6] = Permeability from apical to basolateral side of human Caco2 cells; type: ADME, cell-based; details: Caco-2, read-out: permeability
[7] = Permeability from basolateral to apical side of human Caco2 cells; type: ADME, cell-based; details: Caco-2, read-out: permeability
[8] = system: HCT-116; assay: Cytotoxicity against human HCT116 cells after 96 hrs by MTS assay; type: functional, cell-based; details: HCT-116, 96 h
Summary of the method: (§1)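 Exponentially growing cells were plated and left to adhere overnight. Compounds were added at the indicated concentrations for 96 h. MTS reagent was then added, and absorbance at 490 nm was read 1 h later as a measure of cell density.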

[9] = system: HFL1; assay: Cytotoxicity against human HFL1 cells at up to 20 uM after 96 hrs by MTS assay; type: cell-based; details: hfl1, 96 h; summary of the method: as §1
[10] = system: HCT-116; assay: Potentiation of cisplatin-induced cytotoxicity against human HCT116 cells at 0.62 uM after 96 hrs by MTS assay; type: functional
Summary of the method: (§2)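 Exponentially growing cells (ATCC lines, kept per supplier) plated and left to adhere overnight, then given inhibitor at 0.62 μM combined with cisplatin at the indicated concentrations for 96 h. Cell density read by MTS reagent, absorbance at 490 nm 1 h after addition. Fold change in cisplatin potency taken as potentiation. Synergy judged by MacSynergy analysis.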

[11] = system: HFL1; assay: Potentiation of cisplatin-induced cytotoxicity against human HFL1 cells at 0.62 uM after 96 hrs by MTS assay; type: cell-based; details: hfl1, 96 h; summary of the method: as §2
[12] = molecular target: T1, Serine/threonine-protein kinase ATR; assay: Competitive inhibition of full length recombinant ATR Morrison equation analysis
Summary of the method: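 Mean IC50s were plotted against ATP concentration and fit to the tight-binding competitive-inhibition equation IC50 = Ki(1 + [ATP]/Km) + [E]/2 to obtain Ki.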

[13] = molecular target: Serine/threonine-protein kinase mTOR (Homo sapiens, UniProt P42345); assay: Inhibition of mTOR by radiometric phosphate incorporation assay

| Structure (SMILES) | IC50 [1] | IC50 [2] | IC50 [3] | IC50 [5] | other results |
| --- | --- | --- | --- | --- | --- |
| Nc1ncc(-c2cccc(O)c2)nc1C(=O)Nc1ccccc1 | 0.54 µM | > 8 µM | 2.2 µM |  |  |
| Nc1ncc(-c2cccnc2)nc1C(=O)Nc1ccccc1 | 0.18 µM | > 8 µM | > 8 µM |  | IC50 [4]: 2 µM |
| Nc1ncc(-c2ccccc2Cl)nc1C(=O)Nc1ccccc1 | 0.7 µM | > 8 µM | 3.8 µM |  |  |
| O=c1cc(N2CCOCC2)oc2c1ccc1ccccc12 | > 100 µM | > 100 µM |  |  |  |
| CC(CN(C)C)S(=O)(=O)c1ccc(-c2cnc(N)c(C(=O)Nc3ccccc3)n2)cc1 (centres undefined) | 0.012 µM | > 8 µM | > 8 µM | 0.42 µM | Papp A→B [6]: 17 ×10⁻⁶ cm/s; Papp B→A [7]: 23 ×10⁻⁶ cm/s; IC50 [8]: 1.1 µM; Activity [9]: Non-toxic; fold change (FC) [10]: 7; fold change (FC) [11]: 1.1; Ki [12]: 0.006 µM |
| O=c1cc(-c2cccc3c2Sc2ccccc2S3)oc(N2CCOCC2)c1 [KU-55933] | > 100 µM |  |  |  | IC50 [13]: 9.3 µM |
| CN(C)C(=O)c1ccc(-c2cnc(N)c(C(=O)Nc3ccccc3)n2)cc1 | 0.054 µM | > 8 µM | > 8 µM | 2 µM |  |
| Nc1ncc(-c2ccncc2)nc1C(=O)Nc1ccccc1 | 0.64 µM | > 8 µM | 5 µM |  |  |
| Cc1cccc(-c2cnc(N)c(C(=O)Nc3ccccc3)n2)c1 | 0.56 µM | > 8 µM | > 8 µM |  |  |
| CS(=O)(=O)c1ccc(-c2cnc(N)c(C(=O)NC3CCCCC3)n2)cc1 | 3.56 µM | > 8 µM | > 8 µM |  |  |
| Nc1ncc(-c2ccc(C(=O)N3CCCCC3)cc2)nc1C(=O)Nc1ccccc1 | 0.026 µM | > 8 µM | > 8 µM | 6.5 µM |  |
| Nc1ncc(-c2ccc(C(=O)N3CCC3)cc2)nc1C(=O)Nc1ccccc1 | 0.1 µM | > 8 µM | > 8 µM | 1 µM |  |
| Cc1ccc(-c2cnc(N)c(C(=O)Nc3ccccc3)n2)cc1 | 1.7 µM | > 8 µM | > 8 µM |  |  |
| Nc1ncc(C2=CCCCC2)nc1C(=O)Nc1ccccc1 | 2.1 µM | > 8 µM | > 8 µM |  |  |
| CS(=O)(=O)c1ccc(-c2cnc(N)c(-c3cc4ccccc4[nH]3)n2)cc1 | 0.023 µM | 0.12 µM | 2.4 µM |  |  |
| Nc1ncc(Br)nc1C(=O)Nc1ccccc1 | 5.2 µM | > 8 µM | > 8 µM |  |  |
| CCS(=O)(=O)c1ccc(-c2cnc(N)c(C(=O)Nc3ccccc3)n2)cc1 | 0.012 µM | > 8 µM | 5.8 µM | 1.5 µM |  |
| CC(C)S(=O)(=O)c1ccc(-c2cnc(N)c(C(=O)Nc3ccccc3)n2)cc1 | 0.008 µM | > 8 µM | 5.6 µM | 1 µM |  |
| CN(C)C(=O)c1ccc(-c2cnc(N)c(C(=O)Nc3ccccc3)n2)cc1Cl | 0.048 µM | > 8 µM | > 8 µM | 12 µM |  |
| CC(CCO)S(=O)(=O)c1ccc(-c2cnc(N)c(C(=O)Nc3ccccc3)n2)cc1 (centres undefined) | 0.008 µM | > 8 µM | 3.2 µM | 0.38 µM |  |
| Nc1ncc(-c2ccc(O)cc2)nc1C(=O)Nc1ccccc1 | 0.32 µM | 5.8 µM | 1.8 µM |  |  |
| Cn1c(=O)c2c(ncn2C)n(C)c1=O [CAFFEINE] | 1100 µM | 200 µM | 10000 µM |  | IC50 [13]: 400 µM |
| NC(=O)c1ccc(-c2cnc(N)c(C(=O)Nc3ccccc3)n2)cc1 | 0.11 µM | 2.9 µM | 1.2 µM |  |  |
| CCCS(=O)(=O)c1ccc(-c2cnc(N)c(C(=O)Nc3ccccc3)n2)cc1 | 0.014 µM | 5.4 µM | > 8 µM | 2 µM |  |
| CS(=O)(=O)c1ccc(-c2cnc(N)c(-c3nc4ccccc4[nH]3)n2)cc1 | 0.03 µM | 0.38 µM | 2.1 µM |  |  |
| Nc1ncc(-c2ccc(Cl)cc2)nc1C(=O)Nc1ccccc1 | 2.4 µM | > 8 µM | > 8 µM |  |  |
